The source of these data is ChEMBL document CHEMBL2010753, “Free radical scavenging and antiproliferative properties of Biginelli adducts” (2012).

Each structure is given as a SMILES string. Converted amounts (≈) assume the structure as drawn. The source made the active and inactive calls. The rule behind the calls is not given here.

Common to all, as to assay type: functional
Test [1] in a line: Antioxidant activity assessed as scavenging of DPPH at 160 uM after 30 mins by spectrophotometry.
Test [2] in a line: Antioxidant activity assessed as scavenging of superoxide anions after 10 mins by spectrophotometry. The gist of the method: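 Superoxide generated photochemically in 50 mM phosphate buffer pH 7.8 with 13 mM L-methionine, 75 μM nitroblue tetrazolium, 100 μM EDTA, 2 μM riboflavin. Compound at 0–200 μM (12.5–200 μM tested), fluorescent light 10 min at 25 °C; dark-kept mixtures as controls; read at 575 nm. Triplicates in three independent experiments.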

Test [3] can be described thus: Antioxidant activity assessed as concentration required to scavenge 50% superoxide anions after 10 mins by spectrophotometry.
The nature of test [4]: Antioxidant activity assessed as scavenging of DPPH at 34.4 uM up to 10 mins by spectrophotometry. The gist of the method: (§1)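 Kinetic run: reaction medium with 10 nmol DPPH radicals in ethanol and compound at the stated concentration, DPPH scavenging followed over time up to 10 min. Three independent experiments, each in triplicate.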
For test [5], the system named is U-251. The test is described as follows: Growth inhibition of human U251 cells after 48 hrs by sulforhodamine B assay. As to conditions: U-251, 48 h.
The nature of test [6]: Antioxidant activity assessed as scavenging of DPPH at 20.3 uM up to 10 mins by spectrophotometry. The method in brief:
as §1

The test system of test [7] is 786-0. The test can be described thus: Growth inhibition of human 786-0 cells after 48 hrs by sulforhodamine B assay. As to conditions: 786-0, 48 h.
The nature of test [8]: Growth inhibition of human NCI-ADR-RES cells after 48 hrs by sulforhodamine B assay.
The test system of test [9] is HT-29. The test can be described thus: Growth inhibition of human HT-29 cells after 48 hrs by sulforhodamine B assay. Conditions: HT-29, 48 h.
For test [10], the system named is NCI-H460. The test can be described thus: Growth inhibition of human NCI-H460 cells after 48 hrs by sulforhodamine B assay. Conditions: NCI-H460, 48 h.
The test system of test [11] is PC-3. The test is described as follows: Growth inhibition of human PC3 cells after 48 hrs by sulforhodamine B assay. As to conditions: PC-3, 48 h.
Test [12] can be described thus: Antioxidant activity assessed as concentration required for 50% DPPH scavenging activity after 30 mins by spectrophotometry.
Test [13] concerns OVCAR-3. The test is described as follows: Growth inhibition of human OVCAR3 cells after 48 hrs by sulforhodamine B assay. As to conditions: OVCAR-3, 48 h.
Test [14] in a line: Antioxidant activity assessed as scavenging of DPPH at 20.3 uM after 1 min by spectrophotometry relative to resveratrol.
Test [15] in a line: Antioxidant activity assessed as concentration required for 50% DPPH scavenging activity after 30 mins by spectrophotometry relative to monastrol.

`Oc1ccc(/C=C/c2cc(O)cc(O)c2)cc1`: the outcome in test [1] and in [4] was Active. The Activity entry in [2] is “Dose-dependent effect”; in test [3] it was 121 µM.

Regarding `CCOC(=O)C1=C(C)NC(=O)NC1c1ccc(O)c(O)c1` (configuration not stated), the outcome in test [1] was Active. Besides, the GI50 was found to be 0.25 µg/mL (≈ 0.855 µM) in [5]; 20.7 µg/mL (≈ 70.8 µM) in [7]; 2.1 µg/mL (≈ 7.18 µM) in test [8]; 37.8 µg/mL (≈ 129 µM) in test [9]; 34 µg/mL (≈ 116 µM) in test [10]; 18.2 µg/mL (≈ 62.3 µM) in [11]. The molecule also gave a concentration for 50% growth inhibition (GI50) in test [13] of 1.6 µg/mL (≈ 5.47 µM). Further, the Activity came to 488 pmol in [6] and 33 µM in [3]. Moreover, the IC50 in test [12] was 20.3 µM. In addition, the fold change (FC) in test [14] was 2; in test [15], 37.
